In assay [1] the test system is Enterococcus faecalis. As to the kind of experiment: Antibacterial activity against vancomycin-sensitive Enterococcus faecalis. The class given is functional. The procedure, abridged:
(§1)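 Broth microdilution in Mueller–Hinton medium, with the inoculum a 1/10 dilution of seed culture. Peptoids were dissolved in 50% MeOH/H2O to 1 mg/mL, added to the top row and serially diluted down the plate. Plates were incubated at 37 °C with shaking at 100 rpm for 18 h, with two peptoids per plate.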

For assay [2], the system named is Staphylococcus aureus. As to the kind of experiment: Antibacterial activity against Staphylococcus aureus ATCC 6538 after 18 hrs. It is filed as functional. The settings on record: ATCC 6538, 18 h. The procedure, abridged: as §1

Converted amounts (≈) assume the structure as drawn.

The source of these data is ChEMBL document CHEMBL1138561, “Synthesis of novel N-protected hydrophobic phenylalanines and their application in potential antibacterials” (2009).

A word on the MIC: it is the smallest concentration in the dilution series that meets the test's criterion for growth inhibition. For the compound `C=CCOc1ccc(C[C@H](NC(C)=O)C(=O)N[C@@H](CCCCN)C(=O)N[C@H](CCCNC(=N)N)C(=O)N[C@@H](CC=C)C(=O)OCc2ccccc2)cc1.Cl.Cl`, the MIC in assay [1] and in assay [2] was > 125 µg/mL throughout.

`C=CC[C@H](NC(=O)[C@@H](CCCNC(=N)N)NC(=O)[C@H](CCCCN)NC(=O)[C@H](Cc1ccc(-c2cc3ccccc3c3ccccc23)cc1)NC(C)=O)C(=O)OCc1ccccc1.Cl.Cl`: the MIC in assay [1] is > 125 µg/mL; in assay [2], 7.8 µg/mL.

In the case of `C=CC[C@H](NC(=O)[C@H](CCCCN)NC(=O)[C@H](Cc1ccc(-c2c3ccccc3cc3ccccc23)cc1)NC(C)=O)C(=O)OC.Cl`, the figures for the MIC in assay [1] and in assay [2] were > 125 µg/mL and 31.3 µg/mL, respectively.

As for `C=CC[C@H](NC(=O)[C@H](CCCCN)NC(=O)[C@H](Cc1ccc(-c2cc3ccccc3c3ccccc23)cc1)NC(C)=O)C(=O)OC.Cl`, the minimal inhibitory concentration (MIC) in assay [1] was > 125 µg/mL; in assay [2], 15.6 µg/mL.

With `C=CC[C@H](NC(=O)[C@@H](CCCNC(=N)N)NC(=O)[C@H](CCCCN)NC(=O)[C@H](Cc1ccc(-c2c3ccccc3cc3ccccc23)cc1)NC(C)=O)C(=O)OCc1ccccc1.Cl.Cl`, the MIC in assay [1] was > 125 µg/mL; in assay [2], 15.6 µg/mL.

For the compound `CN[C@H](CC(C)C)C(=O)N[C@H]1C(=O)N[C@@H](CC(N)=O)C(=O)N[C@H]2C(=O)N[C@H]3C(=O)N[C@H](C(=O)N[C@H](C(=O)O)c4cc(O)cc(O)c4-c4cc3ccc4O)[C@H](O)c3ccc(c(Cl)c3)Oc3cc2cc(c3O[C@@H]2O[C@H](CO)[C@@H](O)[C@H](O)[C@H]2O[C@H]2C[C@](C)(N)[C@H](O)[C@H](C)O2)Oc2ccc(cc2Cl)[C@H]1O` [VANCOMYCIN], in assay [2], the lowest concentration to inhibit growth (MIC) was 1.95 µg/mL (≈ 1.35 µM).
